Sampled rows, rich in hits. Any-hit rate of the full collection: about 2.2%.
SUMO1-SIM PPI = modulators of SUMO1 protein-protein interactions, primary screen, biochemical, uHTS | Small ubiquitin-related modifier 1 (Homo sapiens), P63165 | SUMO1 binding to a labelled peptide, TR-FRET, 1 h | inhibition, % at 20 µM | 0.33% of 360,000 active; in the data active = inhibition above about 37%
Target sequence (P63165 whole entry, looked up): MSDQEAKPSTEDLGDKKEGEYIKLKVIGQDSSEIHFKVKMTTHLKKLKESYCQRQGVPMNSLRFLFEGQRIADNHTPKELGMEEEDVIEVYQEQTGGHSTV
LMPTP inh = LMPTP phosphatase inhibitors, primary screen, biochemical, fluorescence intensity, uHTS | Low molecular weight phosphotyrosine protein phosphatase (Homo sapiens), P24666 | recombinant LMPTP-A, OMFP fluorogenic substrate | inhibition, % at 20 µM | 0.22% of 360,000 active;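 active = compounds that cut the enzyme signal by at least half of the control window in the single-dose screen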
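Material: LMPTP-A; amount: 0.625 nM enzyme; doses: single 20 µM dose; times: reaction 50 min, room temperature, dark; technique: fluorescence intensity of OMFP turnover product; benchmarks: no-enzyme and uninhibited controls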
GRK2 inh = compounds blocking aptamer binding on GRK2 – biochemical, human GRK2, bead flow cytometry, HTS, primary screen; Beta-adrenergic receptor kinase 1 (Homo sapiens), P25098; FAM-aptamer displacement from GRK2; inhibition of aptamer binding, % at 10 µM; 0.59% of 330,000 active; AID 488847, 2010;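 active = inhibition of aptamer binding above 40%, roughly 3 SD of noise, on plates passing a quality check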;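 note: median bead fluorescence of bound FAM aptamer so fluorescent compounds give negative values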
Target sequence (P25098 whole entry, looked up): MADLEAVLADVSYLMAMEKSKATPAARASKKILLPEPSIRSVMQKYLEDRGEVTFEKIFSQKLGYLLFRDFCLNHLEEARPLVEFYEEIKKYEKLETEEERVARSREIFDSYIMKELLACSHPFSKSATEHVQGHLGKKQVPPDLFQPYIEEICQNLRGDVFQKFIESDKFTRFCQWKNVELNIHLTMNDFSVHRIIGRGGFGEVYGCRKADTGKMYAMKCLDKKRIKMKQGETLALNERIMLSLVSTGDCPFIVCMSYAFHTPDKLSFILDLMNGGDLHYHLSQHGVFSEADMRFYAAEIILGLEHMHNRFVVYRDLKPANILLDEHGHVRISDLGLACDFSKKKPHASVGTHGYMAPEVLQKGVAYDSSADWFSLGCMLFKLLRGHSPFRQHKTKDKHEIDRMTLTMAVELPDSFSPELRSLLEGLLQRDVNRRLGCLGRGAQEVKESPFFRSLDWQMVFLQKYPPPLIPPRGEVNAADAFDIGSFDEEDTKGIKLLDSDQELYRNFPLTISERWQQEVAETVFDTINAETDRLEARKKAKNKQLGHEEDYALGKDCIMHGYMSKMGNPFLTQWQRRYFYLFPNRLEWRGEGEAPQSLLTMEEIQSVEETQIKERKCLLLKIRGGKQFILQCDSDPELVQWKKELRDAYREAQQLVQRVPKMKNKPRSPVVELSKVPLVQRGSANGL
STEP block = STEP phosphatase inhibitors, primary screen, biochemical, fluorescence intensity, uHTS; recombinant STEP, OMFP fluorogenic substrate; Tyrosine-protein phosphatase non-receptor type 5 (Homo sapiens), P54829; 0.25% of 360,000 active; inhibition, % at 20 µM;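 active = inhibition at 20 µM, scaled per plate between control wells, above about 37%, limit read from the data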
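Test system: STEP tyrosine phosphatase / Reagent: OMFP at 25 µM / Doses: 20 µM, 1% DMSO / Read-out: percent inhibition scaled to no-enzyme and uninhibited-enzyme controls, plate-pattern corrected / Detection: FITC-channel fluorescence of OMFP product / Medium: Bis-Tris buffer pH 6.0, 2.5 mM DTT, 0.005% Tween 20 / Schedule: 20 min at room temperature, dark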
Scp-1 inhibitor = Scp-1 phosphatase inhibitors, primary screen, biochemical, colorimetric, uHTS; Recombinant Scp1, phosphopeptide, malachite green phosphate absorbance; inhibition, % at 20 µM; 0.88% of 340,000 active; AID 493091, 2011;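 active = inhibition above about 50% at 20 µM, limit read from the data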
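System: SCP-1 catalytic domain; Reagent: Phospho 17-mer peptide substrate; Doses: one concentration, 20 µM, with 1.0% DMSO; Incubation: 45 min room-temperature reaction, 5 min colour, 30 min stabiliser; Signal: Phosphate-binding colour reagent, absorbance read at 630 nm.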
DNMT1 block = human DNMT1 methyltransferase inhibitors, primary screen, biochemical, molecular beacon, fluorescence, HinP1I cleavage, uHTS; inhibition (reported as % activation of signal), % at 10 µM; 0.83% of 360,000 active; AID 588458, 2011; in the data active = inhibition above about 50%
GRK2 CP1 = GRK2 aptamer-displacing inhibitors, retest, confirmation, biochemical, cherry pick 1, bead flow cytometry; AID 504451, 2011; shares compounds with GRK2 inh; 4% of 2,000 active; aptamer displacement, % at 10 µM; bead-bound GRK2, FAM-aptamer displacement;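 active = aptamer displacement above 40%, near three times the noise of non-fluorescent compounds, on plates passing quality checks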;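 note: negative values mostly reflect intrinsic compound fluorescence rather than true enhancement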
Aptamer quench SP = quenches fluorescent RNA aptamer, GRK2 hit artifact; 2,000 tested, under 10 active; fluorescence response (% of DMSO), % at 10 µM; shares compounds with GRK2 inh; Carboxyfluorescein RNA aptamer on beads, flow cytometry quenching; active compounds read low;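 active = compounds that quench the bead-bound fluorescent RNA probe, cutting fluorescence to under half of the solvent control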;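 note: counterscreen run without GRK2 so only probe quenching by compound is measured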
GRK2 confirm 2 = GRK2 aptamer-displacing inhibitors, hit retest, confirmation, biochemical, cherry pick 2, bead flow cytometry | shares compounds with GRK2 inh | bead-bound GRK2, FAM-aptamer displacement | inhibition of aptamer binding, % at 10 µM | 360 tested, under 10 active | AID 504782, 2011;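 active = inhibition of aptamer binding above 40%, about triple the noise seen with nonglowing compounds, on plates passing quality control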;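 note: negative values mostly come from compounds that fluoresce themselves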
FAM quench SP = quenches fluorescent RNA aptamer, GRK2 hit artifact | shares compounds with GRK2 inh | carboxyfluorescein RNA aptamer beads, flow cytometry quenching; active compounds read low | fluorescence response vs DMSO, % at 10 µM | 360 tested, under 10 active;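 active = response vs DMSO under 50%, meaning signal dropped by over half, treated as fluorescence quencher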;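 note: labelled aptamer on streptavidin beads without GRK2 as a quench counter-screen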
Large screens that a line does not name were inactive (follow-up assays come after a bar, where shown).

COc1cccc(NC(=O)C2(C)CCCN(C(C)C)C2)c1 (stereo unspecified)	none (no result: GRK2 inh, Scp-1 inhibitor)
CCc1nnc(NC(=O)CSc2nnc(-c3ccc(O)cc3)n2C)s1	none | GRK2 CP1 inactive | Aptamer quench SP inactive
COc1ccc(N2CCN(S(=O)(=O)c3ccc4oc(=O)ccc4c3)CC2)cc1	none
COC(=O)C1=CN(c2ccc(F)cc2)C(N)=C(C#N)C1c1cccc(OC)c1OC (stereo unspecified)	none (no result: GRK2 inh, STEP block, Scp-1 inhibitor, DNMT1 block)
Nc1nc(SCC(=O)NCc2ccco2)[nH]c(=O)c1-c1ccccc1	none | GRK2 confirm 2 inactive | FAM quench SP inactive
O=C(c1ccc(Cl)cc1)n1c(NCc2ccccc2)n[nH]c1=S	GRK2 inh 65 | GRK2 CP1 inactive | Aptamer quench SP inactive
O=S1(=O)CC(N2CCN(c3ccccn3)CC2)CN1Cc1ccccc1 (stereo unspecified)	none (no result: GRK2 inh, Scp-1 inhibitor)
Cc1cc(C)n2[nH]c(=O)c(N=Nc3ccc(S(N)(=O)=O)cc3)c2n1	none
Cc1ccccc1C(=O)Nc1nncs1	none
O=C(CCSCCC(=O)NCc1ccccc1)NCc1ccccc1	GRK2 inh 87 | GRK2 CP1 inactive | Aptamer quench SP inactive
C[C@H](NC(=O)c1[nH]cnc1C(=O)Nc1cccc(Cl)c1)c1ccccc1	none | GRK2 CP1 inactive | Aptamer quench SP inactive
N/C(=N\OC(=O)C1CCCCC1)c1ccccn1	GRK2 inh 83.0 | GRK2 CP1 inactive | Aptamer quench SP inactive
CCCCCCCCN1C(=O)[C@H](CC(=O)NCC2CCCCC2)C[C@@]2(C(=O)OCC)CCC=C12	none (no result: GRK2 inh, STEP block, Scp-1 inhibitor, DNMT1 block)
Cc1ccccc1-c1nc(CN2CCCC(C(=O)NCCCN3CCOCC3)C2)c(C)o1 (stereo unspecified)	none
CCCn1c2ccccc2c2cn[nH]c(=O)c21	none | GRK2 CP1 inactive | Aptamer quench SP inactive
Cc1ccc2[nH]c3c(=O)n(CC(=O)NCCCN4CCN(c5ccc(F)cc5)CC4)ncc3c2c1	GRK2 inh 45 | GRK2 CP1 inactive | Aptamer quench SP inactive
O=C(COC(=O)/C=C/c1ccco1)Nc1cc(S(=O)(=O)N2CCOCC2)ccc1Cl	GRK2 inh 59 | GRK2 CP1 inactive | Aptamer quench SP inactive
COc1cccc(N2CCN(C(=O)c3ccc(OC)c(S(=O)(=O)NC4CC4)c3)CC2)c1	none (no result: GRK2 inh, Scp-1 inhibitor)
Cc1ccc(-c2onc3ccc(C=O)cc23)cc1	GRK2 inh 45.0 | GRK2 CP1 inactive | Aptamer quench SP inactive
COc1ccc(C(=O)NNC(=O)CSc2nc3c([nH]2)c(=O)n(C)c(=O)n3C)cc1	GRK2 inh 100 | GRK2 CP1 inactive | Aptamer quench SP inactive
O=C(N/N=C\c1ccc(-c2ccc([N+](=O)[O-])cc2)o1)c1ccc2c(c1)OCO2	none
C[C@@H]1CN([C@@H](C)CO)C(=O)c2cc(Br)cnc2O[C@H]1CN(C)C(=O)c1ccccc1F	none (no result: GRK2 inh, Scp-1 inhibitor)
NC(CCCCCP(=O)(c1ccccc1)c1ccccc1)C(=O)O (stereo unspecified)	GRK2 inh 87 (no result: SUMO1-SIM PPI, LMPTP inh, STEP block, DNMT1 block) | GRK2 CP1 inactive | Aptamer quench SP inactive
COc1ccc(Cc2nnc(SCC(=O)Nc3ccccc3C)n(N)c2=O)cc1	GRK2 inh 100 | GRK2 CP1 inactive | Aptamer quench SP inactive
O=S(=O)(c1ccccc1)c1nnn2c1nc(NC1CCN(Cc3ccccc3)CC1)c1cc(Cl)ccc12	none
Cc1c(NS(=O)(=O)c2ccccc2)c(=O)n(-c2ccccc2)n1C	none
O=C(NCc1ccccc1)C(c1ccncc1)N(C(=O)c1csnn1)c1ccccc1F (stereo unspecified)	GRK2 inh 95 | GRK2 CP1 inactive | Aptamer quench SP inactive
O=C1c2ccccc2C(=O)N1c1nccs1	none (no result: GRK2 inh)
Nn1cnc2c(ncn2C2OC(CO)C(O)C2O)c1=O (stereo unspecified)	none (no result: GRK2 inh, Scp-1 inhibitor)
COc1ccccc1N1CCN(/N=C(\C)c2ccccc2O)CC1	GRK2 inh 55 | GRK2 CP1 inactive | Aptamer quench SP inactive
CC(C)(C)OC(=O)[C@H](Cc1ccccc1)NC(=O)c1[nH]cnc1C(=O)Nc1cccc(Cl)c1	none | GRK2 CP1 inactive | Aptamer quench SP inactive
COC(=O)[C@@]12C[C@@H](CC(=O)NCCc3ccccc3OC)C(=O)N(Cc3cccc4ccccc34)C1=CCC(C)(C)C2	none (no result: GRK2 inh, STEP block, Scp-1 inhibitor, DNMT1 block)
O=C(NS(=O)(=O)c1ccc2ccc(S(=O)(=O)NCCSc3ccccc3)cc2c1)c1cccc2ccccc12	none (no result: GRK2 inh, STEP block, Scp-1 inhibitor, DNMT1 block)
OC(c1ccc(OCc2ccccc2)cc1)c1nnc(-c2ccccc2)o1 (stereo unspecified)	none | GRK2 CP1 inactive | Aptamer quench SP inactive
O=C(Cn1cc(COc2ccc(C(=O)c3ccccc3)cc2)nn1)c1ccc(O)cc1	none (no result: GRK2 inh)
COc1ccccc1N1C(=O)[C@@H]2C(C(=O)CN3C(=O)c4ccccc4C3=O)=NN[C@@H]2C1=O	none
CCc1c(C(=O)OCc2ccccc2)[nH]c(C)c1C	GRK2 inh 93 | GRK2 CP1 inactive | Aptamer quench SP inactive
Cc1cccc(C)c1-n1c(C)nn(-c2ncc(C(F)(F)F)cc2Cl)c1=O	GRK2 inh 90 | GRK2 CP1 inactive | Aptamer quench SP inactive
C[C@@H]1CN([C@H](C)CO)S(=O)(=O)c2ccc(C#CC3CCCC3)cc2O[C@H]1CN(C)C(=O)Cc1ccccc1	none (no result: GRK2 inh, Scp-1 inhibitor)
O=[N+]([O-])c1ccc(-c2c(-c3ccccc3)ncc3ccc(F)cc23)cc1	GRK2 inh 100 | GRK2 CP1 inactive | Aptamer quench SP inactive
CC(=O)c1c(O)cc(=O)n(-c2ccccc2)c1-c1ccc(Cl)cc1	none

Source: PubChem
